Measured values: ChEMBL document CHEMBL5614452, “Synthesis and Optimization of Small Molecule Inhibitors of Prostate Specific Antigen” (ACS Med Chem Lett, 2024)
Values after ≈ are worked out from the molar mass of the structure shown. Values belong to the molecule of their own block, whether it stands above or below them. Active and inactive are the calls of the source. No cut-off for these calls is given here.

Columns and labels:
[1] = target: T1, Prostate-specific antigen (Homo sapiens, UniProt P07288); assay: Inhibition of recombinant human semen PSA using Mu-HSSKLQAMC as substrate preincubated for 15 mins followed by substrate addition by fluorescence based assay
T1 sequence (P07288 whole entry): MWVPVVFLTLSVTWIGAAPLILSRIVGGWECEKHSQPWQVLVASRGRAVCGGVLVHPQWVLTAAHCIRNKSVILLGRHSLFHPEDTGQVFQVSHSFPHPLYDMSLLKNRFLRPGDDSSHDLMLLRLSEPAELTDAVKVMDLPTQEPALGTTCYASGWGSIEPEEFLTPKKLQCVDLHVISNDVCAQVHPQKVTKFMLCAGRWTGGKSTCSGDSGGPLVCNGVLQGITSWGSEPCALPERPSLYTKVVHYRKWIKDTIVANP

Neutrophil elastase = target: T2, Neutrophil elastase (Homo sapiens, UniProt P08246); assay: Inhibition of neutrophil elastase (unknown origin) using 7-amino-4-trifluoromethyl-coumarin based peptide as substrate measured for 1 hr by fluorescence based microplate reader assay
T2 sequence (P08246 whole entry): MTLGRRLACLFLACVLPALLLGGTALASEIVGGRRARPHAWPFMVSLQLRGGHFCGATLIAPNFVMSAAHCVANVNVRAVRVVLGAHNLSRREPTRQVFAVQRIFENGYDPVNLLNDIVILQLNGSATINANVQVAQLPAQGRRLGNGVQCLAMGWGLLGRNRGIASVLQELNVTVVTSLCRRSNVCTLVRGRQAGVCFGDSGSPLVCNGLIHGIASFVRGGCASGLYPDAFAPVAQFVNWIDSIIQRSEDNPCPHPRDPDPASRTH
How it was run: (§1)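 Protease inhibition measured in biochemical enzyme assays, with the result reported as Ki.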

[2] = Drug uptake in human HepG2 cells assessed as intracellular concentration per 10^9 cells at 10 uM incubated for 2 hrs by UHPLC-TSQ analysis; assay type: ADME, cell-based; settings: hepg2, 2 h
How it was run: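 HepG2 cells exposed to compound. Intracellular amount expressed as nmol per 10^9 cells, n = 4.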

[3] = Cytotoxicity against human Ect1/E6E7 cells incubated for 1 to 3 hrs by MTT assay; assay type: toxicity, cell-based; settings: time 1-3 hrs
How it was run: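 Ect1/E6E7 human ectocervical cells exposed to compound for 1 or 3 h, with viability read by MTT assay. Nonoxynol-9 served as the positive cytotoxic control.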

[4] = Stability in DMEM/F-12 medium assessed as compound remaining at 10 uM after 8 hrs by LC-MS/MS analysis; assay type: physicochemical; settings: read-out: Stability
How it was run: (§2)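 Compound incubated in DMEM/F12 medium at 37 °C and sampled at 0, 8 and 24 h. Stability reported as percent of compound remaining.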

[5] = Stability in DMEM/F-12 medium assessed as compound remaining at 10 uM after 24 hrs by LC-MS/MS analysis; assay type: physicochemical; how it was run: as §2
[6] = Inhibition of alpha-chymotrypsin (unknown origin) using N-Benzoyl-L-tyrosine ethyl ester as substrate preincubated for 5 mins followed by substrate addition and measured every 1 min for 10 mins by microplate reader assay; set-up: species or system Homo sapiens; how it was run: as §1
Prothrombin = Prothrombin (Homo sapiens, UniProt P00734); assay: Inhibition of thrombin (unknown origin) by fluorescence based assay; how it was run: as §1
[7] = Aqueous solubility of compound incubated for 1 hr by HPLC analysis; assay type: physicochemical
[8] = target: T3, Prostate-specific antigen (Homo sapiens) (UniProt P07288); assay: Inhibition of recombinant human semen PSA at 0.000001 to 500 uM using Mu-HSSKLQAMC as substrate preincubated for 15 mins followed by substrate addition by fluorescence based assay; assay type: single protein; settings: dose lower 1e-06 µM, dose upper 500.0 µM
T3 sequence (whole entry): T1 sequence (P07288 whole entry)
How it was run: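 PSA inhibition in a biochemical assay. Compounds tested at 100 nM, 1 μM, 10 μM, 100 μM and 500 μM, plus a lower picomolar-level concentration. Compounds with no inhibition across this range were scored not active.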

Structure (SMILES): COc1ccc(C(=O)n2nc(-c3ccncc3)cc2N)cc1OC
Ki [1]: 104 µM

Structure (SMILES): COc1ccc(C(=O)n2nc(-c3cccnc3)nc2N)cc1OC
remaining at 8 h, 10 µM [4]: ~4% | Stability [5]: Unstable

Structure (SMILES): COc1ccc(-c2cc(N(C)C)n(C(=O)c3ccc(OC)c(OC)c3)n2)cn1
inhibition [8]: inactive

Structure (SMILES): CNc1cc(-c2ccc(OC)nc2)nn1C(=O)c1ccc(OC)c(OC)c1
inhibition [8]: inactive

Structure (SMILES): COc1ccc(CC(=O)n2nc(-c3cccnc3)nc2N)cc1OC
Ki [1]: 308 µM

Structure (SMILES): COc1ccc(Cn2nc(-c3cccnc3)nc2N)cc1OC
inhibition [8]: inactive

Structure (SMILES): Nc1n[nH]c(-c2cccnc2)n1
inhibition [8]: inactive

Now from value to molecule, other results behind:

Ki (Neutrophil elastase): 1180 µM | Drug uptake [2]: 3.41 nmol | remaining at 8 h, 10 µM [4]: ~47% | Stability [5]: Unstable | Ki [6]: 2.74 µM | Ki (Prothrombin): 0.411 µM | solubility at 1 h [7]: 27 µM (≈ 9.03 µg/mL)
Structure (SMILES): COc1ccc(-c2cc(N)n(C(=O)c3ccc4[nH]cnc4c3)n2)cn1
Activity [3]: Non-Toxic

inhibition [8]: inactive
Structure (SMILES): COc1cncc(-c2cc(N)n(C(=O)c3ccc(OC)c(OC)c3)n2)c1

Ki [1]: 367 µM
Structure (SMILES): COc1ccc(-c2cc(N)n(C(=O)c3cc(OC)c(OC)c(OC)c3)n2)cn1
